Experimental data as given in ChEMBL document CHEMBL1130025, “Dihydro(alkylthio)(naphthylmethyl)oxopyrimidines: novel non-nucleoside reverse transcriptase inhibitors of the S-DABO series” (J Med Chem, 1997).

Tests used:
MT4 [1] = test: Inhibitor activity against resistant HIV-1 strain MC639r was determined.; assay type: functional, cell-based; details: Homo sapiens
MT4 [2] = test: Inhibitory activity against resistant HIV-1 strain NevR was determined.; assay type: functional, cell-based; details: Homo sapiens
[3] = tested on: Human immunodeficiency virus type 1; test: Selectivity index is the ratio of CC50 to EC50; details: Human immunodeficiency virus 1
C8166 = test: Ability to inhibit HIV-2 multiplication in acutely infected C8166 cells; assay type: functional, cell-based; details: Homo sapiens
Outline: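 C8166 cells (1×10^4 per well) in RPMI 1640 with 10% FCS were infected with 1000 CCID50 of HIV-2 ROD, alongside serial compound dilutions from DMSO stock. After 5 days at 37 °C, viable cells were counted by MTT. EC50 is the dose giving 50% protection from virus-induced cytopathicity. Data are means of three experiments.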

H9 = test: Ability to inhibit HIV-1 multiplication in chronically infected H9/IIIB cells; assay type: functional, cell-based; details: Homo sapiens
Outline: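 Value taken as compound dose lowering infectious HIV-1 titer by 1 log in chronically infected H9/IIIB cells. Titer was read in C8166 cells by limiting dilution (1:2, 4 replica wells per dilution), with light-microscope scoring of cytopathicity after 4 days, expressed as CCID50/mL. Data are means of three separate experiments.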

MT4 [4] = test: Dose required to reduce the viability of mock-infected cells by 50%; assay type: functional; details: Homo sapiens
Outline: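 Mock-infected MT-4 cells (1×10^4 per well) were exposed to compound dilutions in parallel with the antiviral assay. After 4 days at 37 °C, viability was measured by MTT. CC50 is the dose reducing viable cell number by 50%.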

MT4 [5] = test: Dose required to achieve 50% protection of MT-4 cells from the HIV-1 induced cytopathogenicity in HIV-1 infected MT-4 cells; details: Homo sapiens

In the case of `CCC(C)Sc1nc(O)c(C)c(COc2ccccc2)n1` (configuration not stated), the EC50 (MT4 [1]) is reported as over 100 µM, the EC50 (MT4 [2]) is reported as over 100 µM and the Ratio [3] is reported as 7. The EC50 (C8166) was over 100 µM, the EC50 (H9) was over 100 µM and the CC50 (MT4 [4]) was 60 µM. It also gave an EC50 (MT4 [5]) of 8.9 µM.
